Our source for the viability and inhibition values is ChEMBL document CHEMBL4130515, “Identification of Privileged Antichlamydial Natural Products by a Ligand-Based Strategy” (J Nat Prod, 2017).

By inhibition is commonly meant the relative decrease from the control value, in per cent.

Where a name gives a salt, the structure may show the parent alone.

A short description of series [1]: Cytotoxicity against human HL cells assessed as cell viability at 50 uM after 72 hrs by resazurin dye based fluorescence assay relative to control. To be noted: HL cells, read-out: Activity. An outline of the steps: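 HL cells grown overnight to confluence, then exposed to compound at 50 μM for 72 h at 37 °C, four parallel replicates. Read-out after 2 h with 20 μM resazurin in PBS, fluorescence at 570/590 nm (ex/em). Viability % is relative to cells in 0.25% DMSO medium. Usnic acid 50 μM as positive control.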

The next series concerns Chlamydia pneumoniae. Nature of the series: Antichlamydial activity against Chlamydia pneumoniae K7 infected in HL cells assessed as chlamydial inhibition at 50 uM after 70 hrs by fluorescent microscopic analysis. It is filed as functional. An outline of the steps:
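Confluent HL cells infected with C. pneumoniae K7 at MOI 0.3 in medium with 1 μg/mL cycloheximide, centrifuged 500 rpm 1 h, then held at 37 °C for 1 h. At 2 h, compound added at 50 μM or DMSO vehicle. After 70 h at 37 °C, inclusions stained and counted in four fields per coverslip under a fluorescence microscope (20×). Inhibition % is relative to mean vehicle counts.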

In the case of `CCOC(=O)Oc1c(OC)cc(C(=O)O[C@H]2C[C@H]3CN4CCc5c([nH]c6cc(OC)ccc56)[C@@H]4C[C@H]3[C@@H](C(=O)OC)[C@@H]2OC)cc1OC`, the viability at 72 h, 50 µM in series [1] is 67.6%.

Consider `C[C@@H]1C[C@H]2CC[C@H](O2)[C@H](C)C(=O)O[C@@H](C)C[C@@H]2CC[C@@H](O2)[C@@H](C)C(=O)O[C@H](C)C[C@H]2CC[C@H](O2)[C@H](C)C(=O)O[C@@H](C)C[C@@H]2CC[C@@H](O2)[C@@H](C)C(=O)O1`, for which, in series [1], the viability at 72 h, 50 µM came to 23.7%.

In the case of `COc1c(O)c2c(=O)cc(OC)c3c4c(OC)cc(=O)c5c(O)c(OC)c6c(c(c1CC(C)(O)C6C(C)=O)c23)c54` (configuration not stated), the viability at 72 h, 50 µM in series [1] was -0.3%.

As to `O=c1cc(-c2ccccc2)oc2cc(O)ccc12` [7-HYDROXYFLAVONE], the viability at 72 h, 50 µM in series [1] came to 71.1%.

As for `O=C1c2c(O)cc(O)cc2O[C@H](c2ccc(O)c(O)c2)[C@H]1O` [(+)-TAXIFOLIN], the viability at 72 h, 50 µM in series [1] stood at 95.2%. Further, in the series on Chlamydia pneumoniae, the inhibition at 50 µM was determined as 13.4%.

As to `C=C1CC[C@H]2O[C@]2(C)CC[C@@H]2[C@@H]1CC2(C)C` [(-)-CARYOPHYLLENE OXIDE], the viability at 72 h, 50 µM in series [1] amounted to 107%. Besides, in the series on Chlamydia pneumoniae, the inhibition at 50 µM was 35.7%.

Regarding `Oc1cc(O)c2c(c1)O[C@H](c1ccc(O)c(O)c1)[C@H](O)C2` [(-)-EPICATECHIN], the viability at 72 h, 50 µM in series [1] stood at 93.4%. For the same compound, the inhibition at 50 µM with Chlamydia pneumoniae came out at 41.7%.

Turning to `C[C@@]1(CO)[C@H](O)CC[C@@]2(C)[C@H]1CC[C@H]1C[C@@H]3C[C@@]12CC[C@]3(O)CO` [APHIDICOLIN], the viability at 72 h, 50 µM in series [1] came out at 92.3%. In the series on Chlamydia pneumoniae, the inhibition at 50 µM was -3.8%.

For `O=c1cc(-c2ccc(O)cc2)oc2cc(O[C@@H]3O[C@H](CO)[C@@H](O)[C@H](O)[C@H]3O)cc(O)c12` [APIGETRIN], in series [1], the viability at 72 h, 50 µM was 48.1%.

Turning to `c1cc2c(cc1[C@H]1OC[C@H]3[C@@H]1CO[C@H]3c1ccc3c(c1)OCO3)OCO2` [ASARININ], the viability at 72 h, 50 µM in series [1] came out at 57.1%.

On to `CC(=O)O[C@H]1C(=O)[C@@]2(C)[C@H]([C@H](OC(=O)c3ccccc3)[C@]3(O)C[C@H](O)C(C)=C1C3(C)C)[C@]1(OC(C)=O)CO[C@@H]1C[C@@H]2O` [BACCATIN III], for which the viability at 72 h, 50 µM in series [1] worked out at 34.6%.

Take `O=C(/C=C/c1ccc(O)c(O)c1)OCCc1ccccc1` [CAFFEIC ACID PHENETHYL ESTER]: the viability at 72 h, 50 µM in series [1] turned out to be 46%.

Regarding `C/C=C(/C)C(=O)O[C@H]1CC[C@@]2(C)[C@@H]3CC[C@H]4[C@]5(O)C[C@H](O)[C@@]6(O)[C@@H](CN7C[C@@H](C)CC[C@H]7[C@@]6(C)O)[C@]5(O)C[C@@]42O[C@]13O` [CEVADINE], in series [1], the viability at 72 h, 50 µM came to 98.6%. Moreover, in the series on Chlamydia pneumoniae, the inhibition at 50 µM turned out to be 39%.

Consider `CO[C@H]1[C@@H](O)[C@@H](C)O[C@H](O[C@H]2[C@H](Oc3cccc4c(O)c5c(=O)oc6ccc(C)c7c(=O)oc(c34)c5c67)O[C@H](C)[C@H](O)[C@@H]2O)[C@@H]1O` [CHARTREUSIN], for which the viability at 72 h, 50 µM in series [1] was determined as 4%.

As to `CC(=O)O[C@H]1[C@H]2O[C@]23[C@@H]2CC[C@@H]4C[C@@H](O)CC[C@]4(C)[C@H]2CC[C@]3(C)[C@H]1c1ccc(=O)oc1` [CINOBUFAGIN], the viability at 72 h, 50 µM in series [1] was determined as 0.2%.

`COc1ccc(C(=O)OC2C[C@H]3CC[C@H](C2)N3C)cc1OC` (some centres not stated) [CONVOLVAMINE HYDROCHLORIDE]: the viability at 72 h, 50 µM in series [1] was found to be 78.8%. In addition, the inhibition at 50 µM in the series with Chlamydia pneumoniae was 21.1%.

For the compound `O=c1oc2cc(O)ccc2c2oc3cc(O)ccc3c12` [COUMESTROL], the viability at 72 h, 50 µM in series [1] was determined as 96.3%. In addition, in the series on Chlamydia pneumoniae, the inhibition at 50 µM turned out to be 0%.

As for `C[C@@H]1C[C@@H]([C@H](O)CC2CC(=O)NC(=O)C2)C(=O)[C@@H](C)C1` [CYCLOHEXIMIDE], the viability at 72 h, 50 µM in series [1] is 66.4%.

Consider `COc1cc2c(cc1OC)[C@@H]1C(=O)c3ccc4c(c3O[C@@H]1CO2)C=CC(C)(C)O4` [DEGUELIN], for which the viability at 72 h, 50 µM in series [1] came out at 21.6%.

`CC1=CC(=O)C2=C(C)CC[C@@H]3[C@H](OC(=O)[C@H]3C)[C@@H]12` [DESACETOXYMATRICARIN]: the viability at 72 h, 50 µM in series [1] amounted to 93.9%. Further, the inhibition at 50 µM in the series on Chlamydia pneumoniae stood at 30.1%.

As for `COc1cc(/C=C/c2ccccc2)oc(=O)c1` [DESMETHOXYYANGONIN], the viability at 72 h, 50 µM in series [1] was found to be 89.8%. For the same compound, in the series on Chlamydia pneumoniae, the inhibition at 50 µM stood at 35.7%.

In the case of `C[C@H]1O[C@@H](O[C@H]2[C@@H](O)C[C@H](O[C@H]3[C@@H](O)C[C@H](O[C@H]4CC[C@@]5(C)[C@H](CC[C@@H]6[C@@H]5CC[C@]5(C)[C@@H](C7=CC(=O)OC7)CC[C@]65O)C4)O[C@@H]3C)O[C@@H]2C)C[C@H](O)[C@@H]1O` [DIGITOXIN], in series [1], the viability at 72 h, 50 µM was 0.1%.

As for `CC(C)[C@@]1(NC(=O)[C@@H]2C[C@@H]3c4cccc5[nH]cc(c45)C[C@H]3N(C)C2)O[C@@]2(O)[C@@H]3CCCN3C(=O)[C@H](Cc3ccccc3)N2C1=O` [DIHYDROERGOCRISTINE MESYLATE], the viability at 72 h, 50 µM in series [1] came out at 2.7%.

Consider `CC(C)=CCC[C@](C)(O)[C@H]1CC[C@]2(C)[C@@H]1CC[C@@H]1[C@@]3(C)CCC(=O)C(C)(C)[C@@H]3CC[C@]12C` [DIPTEROCARPOL], for which the viability at 72 h, 50 µM in series [1] was 32.1%.

For the compound `C[C@@H]1O[C@@H](OC[C@H]2O[C@@H](Oc3cc(O)c4c(c3)O[C@H](c3ccc(O)c(O)c3)CC4=O)[C@H](O)[C@@H](O)[C@@H]2O)[C@H](O)[C@H](O)[C@H]1O` [ERIOCITRIN], the viability at 72 h, 50 µM in series [1] was found to be 75.2%. Also, the inhibition at 50 µM in the series with Chlamydia pneumoniae was 8.6%.

In the case of `O=C1C[C@@H](c2ccc(O)c(O)c2)Oc2c1ccc(O[C@@H]1O[C@H](CO)[C@@H](O)[C@H](O)[C@H]1O)c2O` [FLAVANOMAREIN], the viability at 72 h, 50 µM in series [1] is 82.6%. The inhibition at 50 µM in the series on Chlamydia pneumoniae amounted to 22.1%.

For the compound `Cc1cc2c(C(C)C)c(O)c(O)c(C=O)c2c(O)c1-c1c(C)cc2c(C(C)C)c(O)c(O)c(C=O)c2c1O` [GOSSYPOL], the viability at 72 h, 50 µM in series [1] is 0.1%.

As for `C=CCc1ccc(O)c(-c2ccc(O)c(CC=C)c2)c1` [HONOKIOL], the viability at 72 h, 50 µM in series [1] came out at 8.8%.

`CN1CCc2cc(O)c(O)cc2C1Cc1ccc(O)c(O)c1` (configuration not stated) [LAUDANOSOLINE HYDROBROMIDE]: the viability at 72 h, 50 µM in series [1] is 72.8%.

In the case of `CCn1cc(C(=O)O)c(=O)c2ccc(C)nc21` [NALIDIXIC ACID], the viability at 72 h, 50 µM in series [1] turned out to be 15.8%.

As for `C[C@@H]1C/C=C/C=C/C=C/C=C/[C@H](O[C@@H]2O[C@H](C)[C@@H](O)[C@H](N)[C@@H]2O)C[C@@H]2O[C@](O)(C[C@@H](O)C[C@H]3O[C@@H]3/C=C/C(=O)O1)C[C@H](O)[C@H]2C(=O)O` [NATAMYCIN], the viability at 72 h, 50 µM in series [1] was determined as 67.1%.

On to `CC1(C)CC[C@]2(C(=O)O)CC[C@]3(C)C(=CC[C@@H]4[C@@]5(C)CC[C@H](O)C(C)(C)[C@@H]5CC[C@]43C)[C@@H]2C1` [OLEANOLIC_ACID], for which, in series [1], the viability at 72 h, 50 µM worked out at 36.3%.

Take `C=C1C(=O)[C@]23[C@H](O)[C@H]1CC[C@H]2[C@@]12CO[C@]3(O)[C@@H](O)[C@@H]1C(C)(C)CC[C@@H]2O` [ORIDONIN]: in series [1], the viability at 72 h, 50 µM worked out at 0%.

On to `C[C@]1(C(=O)O)CCC[C@]2(C)c3cc(O)ccc3CC[C@@H]12` [PODOCARIC ACID], for which, in series [1], the viability at 72 h, 50 µM came to 27.9%.

Consider `C[C@@H]1C[C@H]2O[C@@H]2/C=C\C=C\C(=O)Cc2c(Cl)c(O)cc(O)c2C(=O)O1` [RADICICOL], for which, in series [1], the viability at 72 h, 50 µM is 0.6%.

With `CN1CCc2cc3c(c4c2[C@H]1Cc1ccccc1-4)OCO3` [REMERINE HYDROCHLORIDE], the viability at 72 h, 50 µM in series [1] was 45.2%.
